A short description of the data set: Toxicity liver stage against HepG2, at 10uM. It counts as cell-based. Set-up: test concentration 10 uM, cell line HepG2-A16-CD81EGFP. Particulars: human, HepG2-A16-CD81EGFP cells; read-out: INHIBITION
The essentials:
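Uninfected HepG2-A16-CD81EGFP cells, 3 × 10^3 per well, 1536-well, plated on prespotted compound at 10 μM final, parasite-free screening media added to match infected plates; puromycin 10 μM positive, DMSO 0.5% negative; run in parallel with 48 h PbLuc assay at 37 °C, 5% CO2; viability by CellTiter-Glo luminescence, normalized to controls.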
For the compound `COC(=O)Nc1nc2c(s1)CN(C(=O)NCc1cccs1)CC2`, the cytotoxicity at 10 µM was determined as 3.89%.
To `Cn1c(=O)n(C)c2cc(NS(=O)(=O)Cc3ccccc3)ccc21` belongs -4.62%; to `COc1cc(C2SCC(=O)Nc3[nH]ncc32)c(OC)c2c1OCO2` (stereo not given), 6.63%.
To `Cc1ccncc1CN1CCOCC1c1[nH]ncc1C` (stereo not given) belongs 1.78%; to `Cn1cc(CN2CCCC(n3c(=O)oc4ccccc43)C2)cn1` (stereo not given), -0.18%.
Take `Cc1ccc(-c2ncc(CN3CCN(C(=O)N(C)C)CC3)s2)o1`: the cytotoxicity at 10 µM is -3.25%.
To `CCc1nnc(NC(=O)NCCN(C)C(=O)OC(C)(C)C)s1` belongs -1.6%; to `CCOC1CCN(C(=O)NCc2cccc(-n3cccn3)c2)CC1`, 0.944%.
To `CCOCC(=O)Nc1ccc(N2CCSCC2)cc1C` belongs 9.53%; to `COc1cccc(CNc2nc(N3CCOCC3)ns2)c1OC`, -2.76%.
In the case of `CCC1CCCCN1CCc1ccncc1` (stereo not given), the cytotoxicity at 10 µM worked out at 2.4%.
For `Cc1cc(Nc2ccc3c(c2)CC(=O)N3)nc(C(C)C)n1`, the cytotoxicity at 10 µM came out at 3.67%.
To `COC(=O)c1cc(OC)ccc1NCC(=O)NCC(=O)N1CCCC1` belongs 0.431%; to `COC(=O)CCNC(=O)c1nnn(-c2ccc(F)cc2)c1C1CC1`, -12.1%; to `CC(C(=O)Nc1ccnn1C(C)C)N1CCc2nn(C)c(=O)cc2C1` (stereo not given), 3.95%.
To `Cc1noc(CN(Cc2cccc(C#N)c2)Cc2cccs2)n1` belongs 3.8%.
On to `COCc1nc(CNC2CCCc3c2cnn3C(C)(C)C)cs1` (stereo not given), for which the cytotoxicity at 10 µM was -1.62%.
To `COCC(C)(CCO)NC(=O)Nc1c(F)cccc1Br` (stereo not given) belongs 3.79%.
Turning to `COCC(=O)N1CC[C@@H]2O[C@H](COCc3csc(C)n3)CC[C@@H]21`, the cytotoxicity at 10 µM is -85.8%.
To `O=C(N1CCCC1)N1CCCC2(CCN(c3ccsc3)C2=O)C1` (stereo not given) belongs -74.1%.
On to `O=C(O)c1cnc(-c2cccc3c2CCNC3)c(Cl)c1`, for which the cytotoxicity at 10 µM is 8.97%.
For the compound `CN(C)Cc1nnc(C2CCN(c3ncccc3Cl)CC2)n1C1CC1`, the cytotoxicity at 10 µM was -2.57%.
To `COCCN(Cc1cnn(C)c1)C(=O)C1CCCN(C2CCOCC2)C1` (stereo not given) belongs 4.76%; to `CN(Cc1cc(-c2cccnc2)no1)C(=O)[C@@H]1CSCN1C`, 0.66%; to `Cc1nonc1C1CCCN1C(=O)c1cc2n(n1)CCCN(C(C)C)C2` (stereo not given), -10%.
To `CN1CC2(CCCN(Cc3nnc(-c4ccco4)o3)CC2)OC1=O` (stereo not given) belongs -6.12%; to `Cc1noc(CN(C)C(=O)c2n[nH]c(N)c2-c2ccccc2)n1`, -2.14%; to `NC(=O)C1CCN(CC(=O)N(Cc2ccccc2)Cc2nccs2)CC1`, -5.08%.
To `Cc1cccc(CN(C(=O)CCn2cncn2)C(C)C)c1` belongs 8.32%.
For the compound `Cc1occc1C(=O)N1CCC2(CCCN(CC3CC3)C2=O)C1` (stereo not given), the cytotoxicity at 10 µM was -4.58%.
To `Cc1ccccc1CN(CCN(C)C)Cc1ccccc1C(=O)O` belongs -1.97%; to `O=c1[nH]c(COc2ccccc2Cl)nc2c1CCNC2`, 1.97%; to `CCCOC1CCCN(C(=O)c2cnc(-c3csc(C)n3)nc2O)C1` (stereo not given), -1.97%.
For `COc1cccc(CN2CCCC(Nc3cccc(F)c3)C2)c1O` (stereo not given), the cytotoxicity at 10 µM was -10.2%.
As to `CCn1ncnc1C(NC(=O)CC1CCN(C(C)C)CC1)C1CC1` (stereo not given), the cytotoxicity at 10 µM came out at 8.6%.
To `O=C(O)[C@]12CCCN(Cc3ccccc3)C[C@H]1CN(c1ncccn1)C2` belongs -8.33%; to `Cc1ccc(CN2CCC3(CCN(c4cnn(C)c4)C3=O)C2)s1` (stereo not given), -70%.
To `Cc1ccc(C(CCNCCN(C)C)C2CCOC(C)(C)C2)cc1` (stereo not given) belongs 3.46%.
For the compound `O=C(c1cccnc1-c1ccoc1)N1C[C@@H]2CC[C@H]1C2`, the cytotoxicity at 10 µM stood at 6.3%.
To `CCCNc1ncc(CN2C[C@@H]3CC[C@H]2CN(C2CCOCC2)C3)cn1` belongs -7.84%.

Values taken from ChEMBL document CHEMBL4513216, “Probing the Open Global Health Chemical Diversity Library for Multistage-Active Starting Points for Next-Generation Antimalarials” (ACS Infect Dis, 2020).
